Many of the other results were omitted from the sample, so hits are more common in it than they were.
CHOP UPR activ: apoptotic UPR (CHOP) activation. CHO-CHOP luciferase reporter, luminescence; percent of tunicamycin response over DMSO baseline. activation, % at 10 µM. actives 0.34% (n = 330,000). AID 449763;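 active means at 10 µM dose, activation of 40% or more, normalized to positive control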;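 further: 100% = tunicamycin at 10 µg/mL and 0% = DMSO alone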
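System: CHO CHOP reporter cells. Amount: 500 cells per well. Buffer or medium: F12 medium, 10% FBS. Compound dosing: one dose, 10 µM in 0.5% DMSO. Incubation: 6 h compound exposure at 37 °C after overnight seeding. Technique: Steady-Glo luciferase luminescence. Benchmarks: tunicamycin and DMSO controls.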
CHOP inhibitor: blocks CHOP induction under ER stress | CHO-K1 CHOP-promoter luciferase, tunicamycin-induced, 15-18 h | inhibition, % at 10 µM | actives 3.8% (n = 220,000) | AID 2732;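 active means compounds that reduced the stress-induced luciferase reporter signal by more than about 70% of percent inhibition, limit read from the data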;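 further: 0% = tunicamycin plus vehicle and 100% = wells without tunicamycin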
TLR4-MyD88 BLA: inhibitors of human TLR4-MyD88 binding. HeLa CL3-4 TLR4/MyD88 BLA complementation, FRET ratio. actives 0.18% (n = 200,000). inhibition, % at 8.4 µM; in the data active means inhibition above about 25%;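 further: 0% = vehicle and 100% = reference inhibitor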
NOD2 RIPK2 PPI: blocks binding of human NOD2 to RIPK2. actives 0.38% (n = 360,000). CHO BLA complementation NOD2-RIPK2, CCF4 ratio. inhibition, % at 4.98 µM. O43353; in the data active means inhibition above about 21%;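 further: 0% = vehicle only and 100% = reference blocker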
Target sequence (O43353 whole entry, looked up): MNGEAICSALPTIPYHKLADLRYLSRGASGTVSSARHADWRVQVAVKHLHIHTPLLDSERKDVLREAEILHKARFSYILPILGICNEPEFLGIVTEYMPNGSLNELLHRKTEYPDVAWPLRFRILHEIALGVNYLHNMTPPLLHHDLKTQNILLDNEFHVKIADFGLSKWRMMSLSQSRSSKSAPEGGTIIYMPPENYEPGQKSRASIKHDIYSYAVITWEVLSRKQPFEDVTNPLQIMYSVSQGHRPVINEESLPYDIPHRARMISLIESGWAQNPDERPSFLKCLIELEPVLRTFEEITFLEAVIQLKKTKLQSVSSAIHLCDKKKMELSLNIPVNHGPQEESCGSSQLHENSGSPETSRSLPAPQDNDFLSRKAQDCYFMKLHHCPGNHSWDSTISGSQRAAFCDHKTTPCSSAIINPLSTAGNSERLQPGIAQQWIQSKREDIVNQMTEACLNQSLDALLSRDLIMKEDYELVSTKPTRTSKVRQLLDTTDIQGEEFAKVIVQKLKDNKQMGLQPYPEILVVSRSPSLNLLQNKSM
UPR XBP1 act: adaptive UPR (XBP1) activation; CHO-XBP1 luciferase reporter, IRE1-XBP1 UPR activation, luminescence; percent of tunicamycin response, DMSO as zero; AID 463104; actives 0.33% (n = 330,000); activation, % at 20 µM;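 active means versus positive control, 20 µM dose yields 30% or more activation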;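 further: 100% = tunicamycin at 10 µg/mL and 0% = DMSO only wells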
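Material: CHO cell line with stable XBP1 luciferase reporter; schedule: 16-18 h cell attachment at 37 °C, then 6 h compound exposure; signal: glow luminescence from Steady-Glo reagent; medium: serum-containing F12 medium, 10% FBS; benchmarks: tunicamycin 10 µg/mL and vehicle-only wells; read-out: percent activation relative to tunicamycin reference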
TLR9-MyD88 inh: blocks human TLR9 binding to MyD88 | Q9NR96+Q99836 | CHO BLA complementation TLR9-MyD88, CCF4 FRET ratio | inhibition, % at 4.98 µM | actives 0.21% (n = 340,000) | AID 504734;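 active means inhibition above the mean over all tested compounds plus 3 SD, cut at about 21% in these data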;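 further: 0% = DMSO only wells and 100% = clavulanate BLA inhibitor control wells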
CHOP confirm: confirmation of CHOP induction inhibitors; shares compounds with CHOP inhibitor; CHO-CHOP promoter luciferase reporter, tunicamycin-induced, luminescence; inhibition, % at 10 µM; actives 45% (n = 2,100); AID 504437;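 active means mean of three repeat readings of reporter signal inhibition above a set limit, cut at about 70% in these data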;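 further: 0% = tunicamycin plus vehicle and 100% = wells lacking tunicamycin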
Starred values were filed as active, the others as inactive; / = no result shown.

SMILES | CHOP UPR activ | CHOP inhibitor | TLR4-MyD88 BLA | NOD2 RIPK2 PPI | UPR XBP1 act | TLR9-MyD88 inh | CHOP confirm
Cc1ccc(C(=O)Oc2oc(-c3ccco3)nc2C=Nc2ccc(Cl)cc2)cc1 | 31 | 101* | 5 | -13 | 7 | 10 | 0
O=c1[nH]c2ccccc2nc1-c1nnnn1Cc1ccccc1 | / | / | / | 11 | / | / | /
COc1ccc2c(-c3cc4ccc(OCc5ccc(F)cc5)cc4oc3=O)cc(=O)oc2c1 | / | 103* | 1 | 6 | / | 5 | 51
CCn1cc(CN(C)C(=O)/C=C/c2ccc([N+](=O)[O-])cc2)c(C)n1 | 0 | 96* | -12 | 3 | -1 | -4 | 0
COc1ccc(/C=C2/SC(=O)N(CC(=O)NCCC(C)C)C2=O)cc1OC | 1 | 100* | 5 | 5 | 3 | 8 | -34
CCSc1nnc(NC(=O)c2nc(S(=O)(=O)Cc3ccc(F)cc3)ncc2Cl)s1 | 25 | / | / | 4 | -8 | 0 | /
COc1ccc(N(C(=O)c2ccco2)C(C(=O)NC2CCCC2)c2cc(OC)c(OC)c(OC)c2)cc1 (centres undefined) | 1 | / | / | -1 | -2 | -4 | /
O=c1c(Cl)c(Cl)cnn1Cc1nnc(-c2ccc(Cl)cc2)o1 | / | 107* | 5 | 20 | / | 20 | 38
CCC(CC)C(C(=O)NCc1ccccc1)N(C)Cc1ccc(Cl)c(Cl)c1 (centres undefined) | / | / | / | 4 | / | / | /
CN(C)c1ccc(/C=C(\C#N)C(=O)NCc2ccco2)cc1 | 6 | 32 | 2 | / | 3 | / | /
Cc1cc(C)cc(Cn2ncc(Cl)c(Cl)c2=O)c1 | / | 106* | 17 | / | / | / | -31
Cc1ccc(N(c2ncnc(N)c2[N+](=O)[O-])C2CCCCC2)cc1 | 0 | 105* | -4 | 5 | 2 | 9 | 100*
COc1ccc2c(c1)[nH]c(=O)c1sc3ccccc3c12 | 4 | 108* | 9 | -2 | 11 | -10 | 56
CCOc1cc(/C=C(/C#N)c2nc3ccccc3[nH]2)ccc1Oc1ccc([N+](=O)[O-])cn1 | 10 | 66 | 11 | 9 | 0 | -10 | /
Clc1ccc(C=NN2CCCCCC2)cc1Cl | / | / | / | 10 | / | -20 | /
O=C(COc1ccc2c(c1)OCO2)Nc1nccs1 | -3 | / | / | -3 | -8 | -7 | /
O=C(CCCN1C(=O)/C(=C/c2ccccc2OC(F)F)SC1=S)Nc1cccnc1 | 0 | / | / | 0 | -2 | -19 | /
O=C(Nc1ccc2oc(-c3cccnc3)nc2c1)c1ccco1 | 3 | -3 | -12 | 2 | 2 | -6 | /
CCCCC1=CC2=C(c3ccco3)C(=O)C(C)(OC(=O)c3ccc(OC)cc3)C(=O)C2=CN1c1ccccc1 (centres undefined) | 1 | 104* | / | 1 | -1 | 6 | -64
O=C(O)c1cc(-c2cccnc2)nc2ccc(Br)cc12 | -1 | 9 | -6 | -10 | 3 | -11 | /
CCCCn1c(NS(=O)(=O)c2ccc(C)cc2)c(S(=O)(=O)c2ccccc2)c2nc3ccccc3nc21 | / | 104* | -6 | -6 | / | 9 | 89*
COc1ccccc1NC(=O)c1c(Nc2ccccc2F)sc(C(=O)Nc2cccc(Cl)c2)c1N | 5 | 108* | -7 | -7 | 3 | -2 | 63
C(=C1/CCCC2=C1Nc1ncnn1C2c1ccccc1)/c1ccccc1 (centres undefined) | 6 | 112* | 4 | / | -8 | / | 58
C/C(=N\NC(=O)CC1N=C(Cc2ccccc2)NNC1=O)c1ccc(Cl)cc1Cl (centres undefined) | 0 | 99* | 0 | -2 | 3 | -3 | 28
C/C(=N\O)c1noc(C)c1C(=O)Nc1nccs1 | -2 | / | / | -16 | 5 | -1 | /
SMILES | CHOP UPR activ | CHOP inhibitor | TLR4-MyD88 BLA | NOD2 RIPK2 PPI | UPR XBP1 act | TLR9-MyD88 inh | CHOP confirm
Cn1c(=O)[nH]c(=O)c2[nH]c(CN3CCN(Cc4ccccc4)CC3)nc21 | 3 | 6 | / | 3 | -1 | 9 | /
BrC(/C=N/N1CCN(Cc2ccccc2)CC1)=C/c1ccccc1 | 1 | 19 | / | 3 | -3 | 4 | /
COc1ccc(NCC(O)COc2ccc(C(C)(C)C)cc2)cc1 (centres undefined) | -1 | 104* | 4 | 16 | 5 | 1 | 57
NC(=O)C1CCN(C(=O)c2ccc3c(c2)S(=O)(=O)c2ccccc2C3=O)CC1 | 0 | / | / | -12 | -2 | -6 | /
CCN(c1ccccc1)S(=O)(=O)c1ccc(Cl)c(NC(=O)CSc2nc(N)cc(=O)[nH]2)c1 | / | / | / | 1 | / | 2 | /
CCOC(=O)Cc1c(Cl)c2ccccc2[nH]c1=O | 2 | 13 | -11 | -7 | -1 | 11 | /
O=C(N/N=C/C=C/c1ccccc1)NC1CCCCC1 | 1 | 101* | 14 | -2 | 0 | 3 | 20
CC(C)C[C@H](NC(=O)c1[nH]cnc1C(=O)Nc1ccccc1)C(=O)OC(C)(C)C | 1 | 106* | / | -2 | 5 | 0 | 112*
CN1CCN(C2=C(Cl)C(=O)C(c3cnc(N4CCCCC4)s3)=C(Cl)C2=O)CC1 | -1 | 100* | -1 | 8 | -8 | 4 | -18
CCCc1nc2cc(C)c(Br)c(C)n2c1Cc1ccccc1OC | / | / | / | -14 | / | / | /
Cc1ccc(C(=O)NNC(=O)CSc2nnc3c(n2)[nH]c2ccc(C)cc23)cc1 | -1 | 104* | -1 | -2 | -1 | 2 | 13
Cc1n[nH]c(C)c1S(=O)(=O)N(CC(=O)N1CCc2ccccc21)c1ccc(C(C)C)cc1 | 2 | 96* | 1 | 4 | -2 | -3 | 36
CCN1CCN(C(=O)C(C)Nc2cc(Cl)c(OC)cc2OC)CC1 (centres undefined) | 1 | -2 | -3 | -7 | 0 | -5 | /
COC(=O)C[C@H]1C[C@@H]2c3cc(NC(=O)NC4CCCC4)ccc3O[C@@H]2[C@@H](CO)O1 | / | / | / | 9 | / | -4 | /
COc1ccc2c(c1)CCc1c(C(=O)NCc3ccc(Cl)cc3)noc1-2 | 1 | -5 | 3 | 3 | 1 | 5 | /
CCOC(=O)C(Cc1c[nH]c2ccccc12)NC(=O)c1ccccc1Br (centres undefined) | 6 | / | / | -2 | 1 | -9 | /
CC(C)(C)OC(=O)NCCCC[C@H](NC(=O)c1[nH]cnc1C(=O)Nc1ccc(Cl)cc1)C(=O)OC(C)(C)C | 3 | -2 | / | -3 | 6 | 2 | /
CCc1ccc(OCC(=O)NNC(=O)CSc2ncnc3sc(C)c(C)c23)cc1 | 1 | 101* | -11 | -9 | 3 | -6 | 13
CCOC(=O)N1CCN(S(=O)(=O)c2ccc3[nH]c(=O)oc3c2)CC1 | 1 | -5 | / | 3 | -3 | -10 | /
CCN(CCO)c1ncnc2c1sc1nc(C(C)C)c3c(c12)CC(C)(C)OC3 | 0 | 99* | -5 | -5 | 13 | 2 | 103*

Screening data (PubChem)
